Screens: PubChem BioAssay, The Scripps Research Institute Molecular Screening Center
CHRM5 agonist = agonists of human muscarinic M5 receptor (CHRM5) | 360,000 compounds, 0.19% hits | CHO-K1 hM5 cells, Fluo-8 calcium fluorescence; 0% DMSO wells, 100% maximal acetylcholine response | P08912 | AID 624037 | activation, % at 3 µM;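 active = activation above the run's mean over test compounds plus 3 SD, cut at about 23% in these data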;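 note: signal is peak over basal fluorescence ratio across the kinetic read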
CHRM4 agonist = agonists of human muscarinic M4 receptor (CHRM4); P08173; CHO-K1 hM4/Gqi5, Fluo-8 calcium fluorescence; vehicle 0%, full acetylcholine response 100%; activation, % at 3 µM; 360,000 compounds, 0.14% hits; AID 624127;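 active = activation above the run mean over all test wells plus 3 SD, cut at about 32% in these data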;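 note: peak over basal fluorescence ratio per well then scaled between controls; 0% = DMSO wells and 100% = acetylcholine at EC100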
Target sequence (P08173 whole entry, looked up): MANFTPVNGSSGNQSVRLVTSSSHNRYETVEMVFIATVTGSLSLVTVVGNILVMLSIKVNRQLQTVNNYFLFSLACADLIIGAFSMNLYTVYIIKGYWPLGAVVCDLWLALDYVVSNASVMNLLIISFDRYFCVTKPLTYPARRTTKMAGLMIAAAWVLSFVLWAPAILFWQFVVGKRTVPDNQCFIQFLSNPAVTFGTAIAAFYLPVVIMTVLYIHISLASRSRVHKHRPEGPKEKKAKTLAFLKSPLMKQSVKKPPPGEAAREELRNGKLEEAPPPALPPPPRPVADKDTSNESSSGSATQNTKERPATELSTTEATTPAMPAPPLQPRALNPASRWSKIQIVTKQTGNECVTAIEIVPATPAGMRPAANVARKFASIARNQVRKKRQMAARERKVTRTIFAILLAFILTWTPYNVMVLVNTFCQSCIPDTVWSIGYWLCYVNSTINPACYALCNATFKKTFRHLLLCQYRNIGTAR
M4 PAM = potentiates acetylcholine response at human M4 receptor; P08173; CHO-K1 hM4/Gqi5, Fluo-8 calcium fluorescence, ACh EC20; 0% = ACh EC20, 100% = maximal ACh; activation, % at 3 µM; 360,000 compounds, 0.4% hits;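 active = activation above its plate's cutoff, the mean activation of sample wells plus 3 SD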
M5 antag = antagonists of human muscarinic M5 receptor (CHRM5); CHO-hM5 cells, Fluo-8 calcium fluorescence, ACh EC80; inhibition, % at 3 µM; AID 624040; P08912; 360,000 compounds, 0.59% hits;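 active = inhibition above a per-plate cutoff, the mean of that plate's test compounds plus 3 SD, cut at about 27% in these data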;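 note: 0% = acetylcholine EC80 with DMSO and 100% = DMSO without agonist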
CHRM4 antagonist = blocks acetylcholine activation of human M4 receptor; inhibition, % at 3 µM; 360,000 compounds, 0.73% hits; CHO-hM4 cells, ACh EC80, Fluo-8 calcium fluorescence; AID 624125; P08173;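 active = inhibition above its plate's cutoff, the mean inhibition of sample wells plus 3 SD, cut at about 27% in these data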;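 note: 0% = acetylcholine EC80 with DMSO and 100% = DMSO without agonist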
CHRM5 PAM = potentiates acetylcholine response at human M5 receptor; P08912; CHO-K1 hM5, Fluo-8 calcium, ACh EC20 PAM; 0% = ACh EC20, 100% = ACh EC100; activation, % at 3 µM; 360,000 compounds, 0.3% hits; AID 624038;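 active = activation above the run cutoff, the mean activation of all test compounds plus 3 SD, cut at about 18% in these data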
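System – CHO-K1 hM5 cells · Compound – 3 µM, single dose · Incubation – compound preincubation 140 s before EC20 acetylcholine addition · Technique – Fluo-8 calcium fluorescence · Measure – Max/basal fluorescence ratio as % of EC20–EC100 ACh window · Benchmarks – low control EC20 acetylcholine (0%), high control EC100 acetylcholine (100%) · Replication – singlicate, one well per test compound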
* = called active by the depositor. The list is not random: actives were taken first. Their share in the collection is about 1.9%.

SMILES	CHRM5 agonist	CHRM4 agonist	M4 PAM	M5 antag	CHRM4 antagonist	CHRM5 PAM
CN(C)S(=O)(=O)c1ccc2c(c1)nc(CCC(=O)NCCc1ccc(Cl)cc1)n2C	-6	3	-2	4	6	1
COc1ccc(Cl)cc1NC(=O)c1nnn(CC(=O)Nc2ccc3c(c2)OCO3)c1N	-3	2	20*	-9	9	3
COC(=O)c1ccc(-c2nc(CN3CCN(C(=O)c4ccco4)CC3)c(C)o2)cc1	1	3	5	-2	-13	0
O=C1CC(=C(c2ccccc2)c2ccccc2)C(=O)N1CCCN1CCN(c2cccc(Cl)c2)CC1	-8	-1	-22	3	28*	-22
CCOC(=O)C1=C(COC(=O)CNS(=O)(=O)c2ccc(C)c(C)c2)NC(=O)NC1C (stereo unspecified)	1	3	-3	-3	0	-1
O=C(Nc1ccc(F)cc1)C(c1ccnc2ccccc12)N1CCN(C(=O)c2ccco2)CC1 (stereo unspecified)	4	4	-1	6	3	4
CNC(=O)CN(c1ccc(OC)cc1)S(=O)(=O)c1ccc(F)cc1	-6	0	20*	-7	-11	28*
CCCCNC(=O)CSc1ccc(S(=O)(=O)N2CCOCC2)cn1	0	0	-6	20	9	-10
CCN1CCC2(CC1)N=C(c1ccc(F)cc1)C(=S)N2C(=O)c1ccc(C(C)(C)C)cc1	-8	2	-10	76*	18	-19
CC(=O)c1ccc(NC(=O)CSc2ccc(-c3sc(C)nc3C)nn2)cc1	3	24	-8	32*	3	-17
N#C/C(=C\Nc1ccc2cn[nH]c2c1)c1nc(-c2ccccc2)cs1	1	1	3	4	-3	-3
COC(=O)/C=C1\S/C(=N/NC(=O)c2ccc(OC)cc2)NC1=O	-1	2	4	30*	1	-12
CC1CCCCN1C(=O)COC(=O)c1cc(Cl)c2c(c1)OCO2 (stereo unspecified)	-4	1	2	-1	-3	3
O=C(Nc1ccc(N2CCOCC2)c(S(=O)(=O)Nc2ccccc2Cl)c1)c1ccccc1	-5	12	-9	13	12	-24
COc1cccc(C(=O)NC2CC(C)(C)Cc3c2cnn3-c2cccc(F)c2)c1OC (stereo unspecified)	-4	3	-6	28*	6	-10
Cc1ccccc1N1C(=O)c2cccc3c(N(C)CCO)ccc(c23)C1=O	18	17	-3	15	12	-7
COc1ccc(NC2CCCN(C(=O)c3ccc(OC)cc3OC)C2)cc1 (stereo unspecified)	0	11	-2	1	31*	11
COc1ccc(CCC(=O)OCC(=O)NC(=O)c2ccc(Cl)cc2)cc1	5	2	5	11	-7	-1
O=C(CN1CCOCC1)Nc1nc2cc([N+](=O)[O-])ccc2s1	-3	4	27*	5	-12	13
Nc1nc(N)c(Br)c(Nc2ccc(Cl)c(Cl)c2)n1	25*	4	23	0	-20	29*
O=C(CCN1C(=O)S/C(=C\c2ccc(F)cc2)C1=O)Nc1ccc(C(=O)O)c(O)c1	0	1	17*	-4	-2	10
COc1ccc(N2CCN(c3cncc(C)n3)CC2)cc1	2	1	-1	-5	-6	-3
Cc1ccc(CNC(=O)c2cccc3c2C(=O)c2ccc(N4CCCCC4)cc2S3(=O)=O)cc1	61*	99*	-17	32*	14	-36
Fc1ccc2[nH]c3c(N4CCN(c5ccccc5)CC4)ncnc3c2c1	5	25	-11	50*	38*	-23
COc1ccc(NC(=O)COc2ccccc2)cc1Cl	-9	1	-4	15	3	-8
SMILES	CHRM5 agonist	CHRM4 agonist	M4 PAM	M5 antag	CHRM4 antagonist	CHRM5 PAM
Cc1ccc(-n2c(Cl)c(Cl)nc(Cl)c2=O)cc1	-4	-3	-6	2	37*	2
COc1ccc(C(=O)N2CCCC(Nc3ccc(C)c(C)c3)C2)cc1 (stereo unspecified)	-1	1	1	0	1	0
Cc1cccc2sc(N(CCCN(C)C)C(=O)c3ccco3)nc12	-14	7	-55	49*	73*	-38
CS(=O)(=O)N1CCN(C/C=C/c2ccccc2)CC1	-6	1	19*	-5	-5	-2
O=C(Nc1ccc(-c2nc3ccccc3s2)c(O)c1)C1=COCCO1	1	-2	9	-12	-24	3
CC1=NN(c2ccccc2)C(c2ccco2)C1 (stereo unspecified)	-3	0	10	3	1	-5
Cc1cccc(C)c1NC(=O)C1c2ccccc2OCC(=O)N1Cc1ccc2c(c1)OCO2 (stereo unspecified)	1	0	6	4	-1	-9
COc1ccc(CN(C)C[C@H]2OCc3cnnn3CCCC(=O)N([C@H](C)CO)C[C@@H]2C)cc1	-1	1	3	10	-16	-2
CC1C(c2ccccc2)=Nn2c(=O)n(-c3ccccc3)c(=O)n21 (stereo unspecified)	0	1	3	6	-2	0
O=S(=O)(C/C(=C/CO)S(=O)(=O)c1ccccc1)c1ccccc1	0	0	1	3	30*	2
COc1cc(-c2cc(C(=O)NCc3ccco3)c3ccccc3n2)cc(OC)c1OC	1	15	-8	13	6	-11
CCCCCCCCCCOC(=O)Cn1c(COc2ccccc2)[n+](C)c2ccccc21	-1	2	-19	33*	38*	-16
O=C1c2ccccc2C(c2nnnn2Cc2ccccc2)N1CCc1c[nH]c2ccccc12 (stereo unspecified)	10	29	-8	8	22	-20
S=C(NCc1ccc(Cl)cc1)NC1CCN(Cc2ccccc2)CC1	8	45*	-20	-1	27*	-8
Cc1ccc(N(CC(=O)NCc2ccccc2)C(=O)c2csnn2)cc1	-3	0	0	10	-6	2
Cc1cc(C)n2nc(SCC(=O)N3CCCC3)nc2n1	4	1	8	-13	-12	24*
OCCC1CN(Cc2ccncc2)CCN1C1CCCC1 (stereo unspecified)	-4	0	-5	2	-2	-3
Nc1ncnc2nc(SCc3ccc(Cl)cc3Cl)[nH]c12	-4	4	0	3	-5	-10
O=S(=O)(NCC1CCCO1)c1ccc(-c2ccc(S(=O)(=O)NCC3CCCO3)cc2)cc1 (stereo unspecified)	7	13	-14	35*	9	-25
